Data as given in ChEMBL document CHEMBL3259696, “Berberine and its metabolites: relationship between physicochemical properties and plasma levels after administration to human subjects” (J Nat Prod, 2014).
Active and inactive are the calls of the source. No cut-off for these calls is given here.

Experiments:
[1] = 1-Octanol-water partition coefficient, log P of the compound at pH 8.6 after 1 week by HPLC-ESIMS/MS analysis; format: physicochemical
Method in brief: (§1)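 Shake-flask partition: analytes started at 0.1 mM in 0.1 M Na phosphate buffer (pH range 4.5 to 9). Buffer solution mixed 1:1 with buffer-presaturated 1-octanol and equilibrated 1 week under continuous stirring at 25 °C. After centrifugation the phases were separated, and the aqueous phase was diluted in mobile phase and quantified by HPLC-ESIMS/MS. LogD calculated from the aqueous-phase concentration.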

[2] = 1-Octanol-water partition coefficient, log P of the compound at pH 7 after 1 week by HPLC-ESIMS/MS analysis; format: physicochemical; method in brief: as §1
[3] = 1-Octanol-water partition coefficient, log P of the compound at pH 6 after 1 week by HPLC-ESIMS/MS analysis; format: physicochemical; method in brief: as §1
[4] = 1-Octanol-water partition coefficient, log P of the compound at pH 4.5 after 1 week by HPLC-ESIMS/MS analysis; format: physicochemical; method in brief: as §1
[5] = 1-Octanol-water distribution coefficient, log D of the compound at pH 8.6 after 1 week by HPLC-ESIMS/MS analysis; format: physicochemical; method in brief: as §1
[6] = 1-Octanol-water distribution coefficient, log D of the compound at pH 7 after 1 week by HPLC-ESIMS/MS analysis; format: physicochemical; method in brief: as §1
[7] = 1-Octanol-water distribution coefficient, log D of the compound at pH 6 after 1 week by HPLC-ESIMS/MS analysis; format: physicochemical; method in brief: as §1
[8] = 1-Octanol-water distribution coefficient, log D of the compound at pH 4.5 after 1 week by HPLC-ESIMS/MS analysis; format: physicochemical; method in brief: as §1
[9] = Solubility of the compound in sodium phosphate buffer at pH 8.6 at 25 degC after 1 week by HPLC-ESIMS/MS analysis; format: physicochemical
Method in brief: (§2)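 Solubility samples in sodium phosphate buffer at each pH were stirred continuously for 1 week at 25 °C. Solutions were passed through 0.45 μm regenerated-cellulose filters, diluted in mobile phase and quantified by HPLC-ESIMS/MS.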

[10] = Solubility of the compound in sodium phosphate buffer at pH 7 at 25 degC after 1 week by HPLC-ESIMS/MS analysis; format: physicochemical; method in brief: as §2
[11] = Solubility of the compound in sodium phosphate buffer at pH 6 at 25 degC after 1 week by HPLC-ESIMS/MS analysis; format: physicochemical; method in brief: as §2
[12] = Solubility of the compound in sodium phosphate buffer at pH 4.5 at 25 degC after 1 week by HPLC-ESIMS/MS analysis; format: physicochemical; method in brief: as §2
Albumin = Albumin (Bos taurus, UniProt P02769); experiment: Binding affinity to bovine serum albumin by fluorescence quenching assay; format: ADME; settings: cattle, isolated protein
Albumin, sequence (P02769 whole entry): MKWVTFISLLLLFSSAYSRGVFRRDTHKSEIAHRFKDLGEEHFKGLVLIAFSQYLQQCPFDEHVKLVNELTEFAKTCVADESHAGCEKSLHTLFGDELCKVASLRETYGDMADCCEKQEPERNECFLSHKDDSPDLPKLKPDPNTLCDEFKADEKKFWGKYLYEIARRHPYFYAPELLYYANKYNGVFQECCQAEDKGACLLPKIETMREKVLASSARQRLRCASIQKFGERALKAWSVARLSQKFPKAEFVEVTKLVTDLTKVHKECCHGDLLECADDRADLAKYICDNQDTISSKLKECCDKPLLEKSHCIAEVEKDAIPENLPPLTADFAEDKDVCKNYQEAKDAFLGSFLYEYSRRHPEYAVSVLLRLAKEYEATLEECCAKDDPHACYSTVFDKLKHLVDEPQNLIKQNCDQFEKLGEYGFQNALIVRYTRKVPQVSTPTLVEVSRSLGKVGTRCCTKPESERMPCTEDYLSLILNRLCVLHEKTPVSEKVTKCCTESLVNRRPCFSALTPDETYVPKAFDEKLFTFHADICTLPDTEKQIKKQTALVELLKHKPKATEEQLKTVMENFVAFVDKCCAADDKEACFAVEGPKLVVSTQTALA
Method in brief: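 BSA at 1.0 × 10−5 mol L−1 in Tris-HCl buffer (0.05 M Tris, 0.15 M NaCl, pH 7.4), titrated with quencher from 0 to 2.4 × 10−5 mol L−1 in 0.2 × 10−5 steps at room temperature. Tryptophan emission recorded at 300–500 nm (excitation 295 nm; maximum at 340 nm). Binding constant KB obtained from a modified Stern–Volmer plot, assuming static quenching.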

[13] = Dissociation constant, pKa of the compound; format: physicochemical
Method in brief: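 pKa values predicted in silico for the ionizable groups of the parent and its metabolites, then compared with experimentally obtained values from earlier reports.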

[14] = Cmax in human plasma at 500 mg, po by HPLC-ESIMS/MS analysis; format: ADME, organism-based; design: dose 500 mg, route oral
[15] = Tmax in human at 500 mg, po by HPLC-ESIMS/MS analysis; format: ADME, organism-based; settings: in vivo
Plasma [16] = experiment: Cmax in human plasma assessed as demethyleneberberin at 500 mg, po by HPLC-ESIMS/MS analysis; format: ADME, organism-based; design: dose 500 mg, route oral; settings: in vivo
Plasma [17] = experiment: Cmax in human plasma assessed as jatrorrhizine at 500 mg, po by HPLC-ESIMS/MS analysis; format: ADME, organism-based; design: dose 500 mg, route oral; settings: in vivo
Homo sapiens [18] = experiment: Tmax in human assessed as demethyleneberberin at 500 mg, po by HPLC-ESIMS/MS analysis; format: ADME, organism-based; settings: in vivo
Homo sapiens [19] = experiment: Tmax in human assessed as jatrorrhizine at 500 mg, po by HPLC-ESIMS/MS analysis; format: ADME, organism-based; settings: in vivo
Plasma [20] = experiment: Cmax in human plasma assessed as berberrubine at 500 mg, po after 4 hrs by HPLC-ESIMS/MS analysis; format: ADME, organism-based; design: dose 500 mg, route oral; settings: in vivo
Plasma [21] = experiment: Plasma concentration in human assessed as berberrubine at 500 mg, po after 24 hrs by HPLC-ESIMS/MS analysis; format: ADME, organism-based; settings: in vivo
[22] = Cmax at steady state in hypercholesterolemic patient at 15 mg/kg administered for 3 months by HPLC-ESIMS/MS analysis; format: ADME, organism-based; design: dose 15 mg/kg; settings: human, in vivo
Homo sapiens [23] = experiment: Cmax at steady state in hypercholesterolemic patient assessed as berberrubine at 15 mg/kg/day administered for 3 months by HPLC-ESIMS/MS analysis; format: ADME, organism-based; design: dose 15 mg/kg/day; settings: in vivo
Homo sapiens [24] = experiment: Cmax at steady state in hypercholesterolemic patient assessed as demethyleneberberin at 15 mg/kg/day administered for 3 months by HPLC-ESIMS/MS analysis; format: ADME, organism-based; design: dose 15 mg/kg/day; settings: in vivo
Homo sapiens [25] = experiment: Cmax at steady state in hypercholesterolemic patient assessed as jatrorrhizine at 15 mg/kg/day administered for 3 months by HPLC-ESIMS/MS analysis; format: ADME, organism-based; design: dose 15 mg/kg/day; settings: in vivo
Homo sapiens [26] = experiment: Hypolipidemic activity in hypercholesterolemic patient assessed as reduction of total cholesterol level at 15 mg/kg/day administered for 3 months measured every month during compound treatment; format: functional, organism-based
Homo sapiens [27] = experiment: Hypolipidemic activity in hypercholesterolemic patient assessed as reduction of LDL cholesterol level at 15 mg/kg/day administered for 3 months measured every month during compound treatment; format: functional, organism-based
Homo sapiens [28] = experiment: Effect on total triglyceride level in hypercholesterolemic patient at 15 mg/kg/day administered for 3 months measured every month during compound treatment; format: functional, organism-based
Homo sapiens [29] = experiment: Effect on HDL cholesterol level in hypercholesterolemic patient at 15 mg/kg/day administered for 3 months measured every month during compound treatment; format: functional, organism-based
[30] = Dissociation constant, acidic pKa of the compound; format: physicochemical
[31] = Dissociation constant, basic pKa of the compound; format: physicochemical

| logD at 168 h [1] | logD at 168 h [2] | logD at 168 h [3] | logD at 168 h [4] | logD at 168 h [5] | logD at 168 h [6] | logD at 168 h [7] | logD at 168 h [8] | solubility at 168 h [9] [mM] | solubility at 168 h [10] [mM] | solubility at 168 h [11] [mM] | solubility at 168 h [12] [mM] | Kb (Albumin) [×10³ L/mol] | pKa [13] | Compound | further results |
| --- | --- | --- | --- | --- | --- | --- | --- | --- | --- | --- | --- | --- | --- | --- | --- |
| 1.6 | 1.5 | 1.3 | 0.6 | 4.6 | 2.9 | 1.8 | 0.7 |  |  |  |  |  |  | COc1ccc2cc3n(cc-2c1=O)CCc1cc2c(cc1-3)OCO2 |  |
| -0.5 | -1.1 | -1.1 | -1.1 | -0.3 | -1.1 | -1.1 | -1.1 | 6.5 | 3.7 | 0.2 | 0.2 | 1.98 | 9.4 | COc1ccc2cc3[n+](cc2c1OC)CCc1cc(O)c(O)cc1-3.[Cl-] |  |
| -1.2 | -1.2 | -1.2 | -1.2 | -1.2 | -1.2 | -1.2 | -1.2 | 9.6 | 9 | 7.6 | 8.2 | 3.37 |  | COc1ccc2cc3[n+](cc2c1OC)CCc1cc2c(cc1-3)OCO2.[Cl-] [BERBERINE CHLORIDE] | Cmax [14]: 0.07 nM; Tmax [15]: 1 h; Cmax (Plasma [16]): 0.14 nM; Cmax (Plasma [17]): 0.13 nM; Tmax (Homo sapiens [18]): 1 h; Tmax (Homo sapiens [19]): 2 h; Cmax (Plasma [20]): 1.4 nM; concentration (Plasma [21]): 0.15 nM; Cmax at 3 months [22]: 4 nM; Cmax (Homo sapiens [23]): 6.7 nM; Cmax (Homo sapiens [24]): 1.7 nM; Cmax (Homo sapiens [25]): 5.6 nM; Activity (Homo sapiens [26]): Active; Activity (Homo sapiens [27]): Active; Activity (Homo sapiens [28]): inactive; Activity (Homo sapiens [29]): inactive; pKa [30]: 2.47; pKa [31]: 15.7 |
| 1.6 | 1.1 | 0.9 | -0.02 | 4.6 | 2.5 | 1.4 | 0.01 | 0.5 | 1 | 2 | 4.2 | 1.51 | 5 | COc1ccc2cc3[n+](cc2c1O)CCc1cc2c(cc1-3)OCO2.[Cl-] [BERBERRUBINE CHLORIDE] |  |

| Compound | logD at 168 h [1] | logD at 168 h [2] | logD at 168 h [3] | logD at 168 h [4] | logD at 168 h [5] | logD at 168 h [6] | logD at 168 h [7] | logD at 168 h [8] | solubility at 168 h [9] [mM] | solubility at 168 h [10] [mM] | solubility at 168 h [11] [mM] | solubility at 168 h [12] [mM] | Kb (Albumin) [×10³ L/mol] | pKa [13] | further results |
| --- | --- | --- | --- | --- | --- | --- | --- | --- | --- | --- | --- | --- | --- | --- | --- |
| COc1cc2c(cc1O)CC[n+]1cc3c(OC)c(OC)ccc3cc1-2.[Cl-] [JATRORRHIZINE CHLORIDE] | 0.1 | -1.2 | -1.5 | -1.5 | 0.6 | -1.2 | -1.5 | -1.5 | 12.2 | 12.4 | 1.3 | 1.5 | 1.73 | 9.6 |  |
